The nature of data set [1]: Antioxidant activity of the compound assessed as DPPH radical scavenging activity after 30 mins by spectrophotometric method. It counts as functional. The method in brief:
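Methanolic DPPH (130 μmol L⁻¹ before mixing, 1:1 with sample) mixed with methanolic samples at several concentrations, 30 min at room temperature in the dark, absorbance at 517 nm. Percent scavenging calculated against a methanol-plus-DPPH control. IC50 from linear regression, triplicate. Quercetin reference.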

The subject of data set [2] is L929. Kind of data set: Cytotoxicity against mouse L929 cells assessed as reduction in cell viability at 1.9 to 15.6 ug/ml after 24 hrs by neutral red staining-based spectrophotometric analysis. The conditions noted are these: l929, 24 h. The method, boiled down: (§1)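 L929 fibroblasts grown in DMEM with 2 mM L-glutamine, 10% FBS, penicillin/streptomycin, 37 °C, 5% CO₂. Cells seeded at 2.5 × 10⁵ cells ml⁻¹ and treated after 24 h with 1.95–15.625 μg mL⁻¹ for 24 h (DMSO ≤1.5% final). Neutral red (40 μg mL⁻¹) for 3 h, fixed, dye extracted with ethanol/acetic acid, read at 540 nm. Compared with negative control by Tukey's test.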

Data set [3] is described as follows: Antioxidant activity assessed as ferric ion reducing activity by measuring trolox equivalents after 40 mins by FRAP assay. It is filed as functional. The method in brief:
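Samples at several concentrations incubated with reagent at 37 °C for 40 min in the dark, absorbance read at 593 nm. Expressed as trolox equivalent antioxidant capacity. Quercetin reference.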

The nature of data set [4]: Antioxidant activity assessed as ABTS radical scavenging activity after 16 hrs by spectrophotometric analysis. It counts as functional. The method, boiled down: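 ABTS radical cation generated from ABTS (7 mmol L⁻¹) plus potassium persulfate (140 mmol L⁻¹), 16 h at room temperature in the dark, diluted in ethanol to absorbance 0.70 at 734 nm. Sample added at several concentrations, read at 734 nm after 6 min. Trolox calibration curve (20–600 μmol L⁻¹) in ethanol, results in mmol TE g⁻¹. Quercetin reference.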

In data set [5] the test system is L929. Put plainly: Cytotoxicity against mouse L929 cells assessed as reduction in cell viability at 3.9 to 15.6 ug/ml after 24 hrs by neutral red staining-based spectrophotometric analysis. As to conditions: l929, 24 h. The method in brief:
as §1

Data set [6] relates to L929. Put plainly: Cytotoxicity against mouse L929 cells assessed as reduction in cell viability at 1.9 ug/ml after 24 hrs by neutral red staining-based spectrophotometric analysis. As to conditions: l929, 24 h. The method, boiled down: as §1

Structures are written as SMILES. Values after ≈ are worked out from the molar mass of the structure shown. Active and inactive are the calls of the source. The rule behind the calls is not given here.

`CCCC[Te]c1ccc(/C(C)=N/N)cc1`: the IC50 in data set [1] was determined as 5.08 µg/mL. For the same compound, the Activity entry in the data set with L929 [2] is “Non-Toxic”.
`CCCC[Se]c1ccc(C(C)N)cc1` (centres undefined): the concentration for half-maximal inhibition (IC50) in data set [1] was more than 100 µg/mL.
Consider `C=CCNC(C)c1ccc([Te]CCCC)cc1` (centres undefined), for which the 50% inhibitory concentration (IC50) in data set [1] is more than 100 µg/mL.
`CCCC[Se]c1cccc(C(C)N)c1` (centres undefined): the IC50 in data set [1] is more than 100 µg/mL.
Consider `O=c1c(O)c(-c2ccc(O)c(O)c2)oc2cc(O)cc(O)c12` [QUERCETIN], for which the outcome in data set [3] and in data set [4] was Active. Also, the IC50 in data set [1] is 2.54 µg/mL (≈ 8.4 µM).
As for `C/C(=N\O)c1ccc([Te]CCCO)cc1`, the result in data set [3] was inactive. The IC50 in data set [1] was determined as 13.06 µg/mL. The Activity result with L929 [2] is given as “Non-Toxic”.
In the case of `CCCC[Te]c1ccc(C(C)N)cc1` (centres undefined), the Activity result is “Toxic” with L929 [5] and “Non-Toxic” in the data set on L929 [6]. Also, the result in data set [3] and in data set [4] was Active. The IC50 in data set [1] was 12.07 µg/mL.
Consider `CCCC[Te]c1ccc(C(C)NCc2ccccc2)cc1` (centres undefined), for which the Activity entry in the data set on L929 [5] is given as “Non-Toxic”. In addition, the outcome in data set [3] and in data set [4] was inactive. The half-inhibitory concentration (IC50) in data set [1] amounted to 11.41 µg/mL.
On to `CCCC[Se]c1ccc(C(C)NCC(C)C)cc1` (centres undefined), for which, in data set [1], the 50% inhibitory concentration (IC50) was more than 100 µg/mL.
On to `CCCC[Te]c1ccc(/C(C)=N/O)cc1`, for which the Activity result in the data set with L929 [5] is reported as “Toxic”; in the data set with L929 [6], “Non-Toxic”. The outcome in data set [3] and in data set [4] was Active. The IC50 in data set [1] is 7.79 µg/mL.
With `CCCC[Te]c1ccc(C(C)NCC(C)C)cc1` (centres undefined), the Activity entry with L929 [5] is reported as “Non-Toxic”. Moreover, the outcome in data set [3] and in data set [4] was inactive. In addition, the IC50 in data set [1] came to 12.49 µg/mL.
Take `CCCC[Te]c1cccc(/C(C)=N/O)c1`: the values for the Activity entry in the data set on L929 [5] and in the data set on L929 [6] were “Toxic” and “Non-Toxic”, respectively. Also, the outcome in data set [3] and in data set [4] was Active. For the same compound, the IC50 in data set [1] was found to be 5.12 µg/mL.
Turning to `CCCC[Te]c1cccc(C(C)N)c1` (centres undefined), the Activity result with L929 [5] is “Toxic”; in the data set with L929 [6], “Non-Toxic”. Besides, the outcome in data set [3] and in data set [4] was Active. In addition, the IC50 in data set [1] turned out to be 19.22 µg/mL.
Take `CCCCNC(C)c1ccc([Te]CCCC)cc1` (centres undefined): in the data set on L929 [5], the Activity result is “Non-Toxic”. Moreover, the result in data set [3] and in data set [4] was inactive. For the same compound, the half-maximal inhibitory concentration (IC50) in data set [1] was 8.63 µg/mL.

For the origin of these results see ChEMBL document CHEMBL4308909, “Synthesis, Antioxidant Activity and Cytotoxicity of N-Functionalized Organotellurides” (Bioorg Med Chem, 2019).
